Read-outs that look alike come from different tables or passages of the source.

For data set [1] the following is noted: laboratory settings; cited from earlier work.
Data set [2] has as its system H1299, a human lung cell line. The data set can be described thus: MTS cytotoxicity assay. The format is cell-based. Particulars: read-out: MTS IC50 72 h; H1299, 72 h, mean ± SD, n = 2–7. (Tetrazolium dyes change colour on reduction, which living cells bring about.)
The conditions of data set [3]: Measured at pH 8; ref Palos Pacheco et al. [25]; cited from earlier work.
For the next data set, the system named is Aliivibrio fischeri. The data set can be described thus: Microtox acute toxicity assay. Particulars: n=3, mean ± SD. The data set is classed as cell-based. In short, it runs like this: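 Aliivibrio fischeri bioluminescence assay, run in triplicate. A 2 mM stock was osmotically adjusted and then 1:1 serially diluted in Microtox diluent to 9 concentrations (3.5–889 μM). Diluent alone served as the toxicant-free control. Light output was read before mixing with bacteria and again at 5, 15 and 30 min. EC50 is the concentration halving bioluminescence relative to the control at each time point.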

For data set [4], the system named is H1299, a human lung cell line. As to the kind of experiment: xCELLigence Real-Time Cell Analysis. The format is cell-based. Particulars: read-out: xCELLigence IC50 72 h; H1299, 72 h, n=3, mean ± SD.
The test system of data set [5] is Zebrafish (Danio rerio) embryos. As to the kind of experiment: Zebrafish embryo developmental toxicity assay. The format is in vivo. Particulars: for Zebrafish mortality: 120 hpf. In short, it runs like this:
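Embryos with intact chorions were exposed from 6 to 120 hpf in embryo medium to 0.064–640 μM test compound. All wells contained 0.64% DMSO, and there were 32 embryos per concentration and control. Plates were kept at 28 °C in the dark. At 24 hpf, mortality, developmental delay, spontaneous movement and notochord were scored. At 120 hpf, mortality, edemas, morphological abnormalities, circulation, swim bladder and touch response were scored.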

Setting [6] is: read-out: Microtox EC50 5 min, 5 min exposure.
Setting [7] is: read-out: Microtox EC50 15 min, 15 min exposure.
Where [8] appears, read: read-out: Microtox EC50 30 min, 30 min exposure.

Consider `CCCCC(CC)COC(=O)CC(C(=O)OCC(CC)CCCC)S(=O)(=O)O` (stereo not shown) [bis-(2-ethylhexyl) sulfosuccinate (DOSS), bis-(2-ethylhexyl) sulfosuccinate], for which the Biodegradability result in data set [1] is “biodegradable”.

Broadly, the IC50 is the midpoint of a concentration-inhibition curve. As usually defined, the EC50 is the concentration at which the effect is half-maximal. For the compound `CCCCCCCC(CC(=O)O)OC(=O)CC(CCCCCCC)O[C@@H]1O[C@@H](C)[C@H](O)[C@@H](O)[C@H]1O` (stereo partly drawn) [Rha-C10-C10 (S,R), rhamnosyl-β-hydroxydecanoyl-β-hydroxydecanoate], the IC50 stood at 103 ± 31.9 µM in data set [2] and 111 ± 6.2 µM in data set [4]. Also, in data set [3], the Area is given as 105 ± 4 Å^2 molecule^−1. The CMC in data set [3] is 180 ± 24 µM. For the same compound, the “Minimum Surface Tension” value in data set [3] is reported as 28.5 ± 0.2 mN m^−1. The EC50 with Aliivibrio fischeri (setting [6]) was 61.9 ± 4.7 µM; with Aliivibrio fischeri (setting [7]), 39.6 ± 2.9 µM; in the data set on Aliivibrio fischeri (setting [8]) it was 36.6 ± 2.9 µM.

As for `CCCCCCCC(CC(=O)O)OC(=O)CC(CCCCCCC)O[C@@H]1O[C@@H](C)[C@H](O)[C@@H](O)[C@H]1O` (stereo partly drawn) [Rha-C10-C10 (R,R), rhamnosyl-β-hydroxydecanoyl-β-hydroxydecanoate], the Zebrafish mortality result in data set [5] (640 μM, n = 32, exposure from 6 to 120 hpf) is recorded as “not associated with mortality”. Further, the “Developmental effects (22 developmental endpoints)” value in data set [5] (0.064–640 μM, 24 and 120 hpf) is “no developmental effects”. Besides, the results for the IC50 in data set [2] and in data set [4] were 129.7 ± 1.1 µM and 122 ± 9.1 µM, respectively. Further, the Area in data set [3] was 119 ± 10 Å^2 molecule^−1. For the same compound, the CMC in data set [3] was 270 ± 77 µM. Moreover, the “Minimum Surface Tension” value in data set [3] is reported as 28.1 ± 0.2 mN m^−1. The EC50 was 78.7 ± 4 µM in the data set on Aliivibrio fischeri (setting [6]), 53.8 ± 3.3 µM in the data set on Aliivibrio fischeri (setting [7]) and 47.3 ± 1.2 µM in the data set on Aliivibrio fischeri (setting [8]).

`CCCCCCCC(CC(=O)O)OC(=O)CC(CCCCCCC)O[C@@H]1O[C@@H](C)[C@H](O)[C@@H](O)[C@H]1O` (stereo partly drawn) [Rha-C10-C10 (S,S), rhamnosyl-β-hydroxydecanoyl-β-hydroxydecanoate] returned a Zebrafish mortality in data set [5] (6.4 μM, n = 32) of 19%. For the same compound, the results for the IC50 in data set [2] and in data set [4] were 125 ± 18.6 µM and 108 ± 5.3 µM, respectively. Moreover, the Area in data set [3] is recorded as 94 ± 8 Å^2 molecule^−1. Moreover, the CMC in data set [3] was 201 ± 51 µM. Besides, the “Minimum Surface Tension” value in data set [3] was 29.5 ± 0.2 mN m^−1. The concentration for a half-maximal effect (EC50) with Aliivibrio fischeri (setting [6]) was 64.3 ± 8.5 µM; with Aliivibrio fischeri (setting [7]), 42.6 ± 4.4 µM; in the data set on Aliivibrio fischeri (setting [8]), 38.8 ± 3.7 µM.

Values taken from article PMC6289288 (Journal of hazardous materials, 2018).
